CRFBP-R2 block: antagonists of CRF-BP/CRF-R2 complex, primary screen, cell-based, HEK293, calcium dye fluorescence, uHTS | CRF-induced calcium fluorescence | inhibition, % at 11.8 µM | actives 0.59% (n = 350,000) | AID 588475, 2011;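 active means inhibition of the ligand-induced calcium signal above about 50% at the single tested concentration, limit read from the data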
CRFBP-R2 agonist: agonists of CRF-BP/CRF-R2 complex, primary screen, cell-based, HEK293, calcium dye fluorescence, uHTS. activation, % at 13.2 µM. actives 0.46% (n = 350,000). CRF-binding protein / CRF receptor 2 complex (human). AID 588473, 2011. calcium dye fluorescence (FLIPR); percent of saturating CRF peptide response;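 active means activation of at least 50%, plus an integration ratio under a set limit after plate pattern correction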
Tn7 DDE FP: inhibitors of Tn7 peptide binding to fibrin DD(E), primary screen, biochemical, fluorescence polarization, human fibrin, Tn7 probe | actives 0.13% (n = 370,000) | FP displacement of FITC-Tn7 peptide from fibrin DD(E); 0% = median of compound wells per plate | AID 720508, 2013 | inhibition, % at 8.3 µM;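 active means inhibition above the mean of compounds falling within the control limits plus 3 SD of them, cut at about 14% in these data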
Target sequence (P02675 whole entry, looked up): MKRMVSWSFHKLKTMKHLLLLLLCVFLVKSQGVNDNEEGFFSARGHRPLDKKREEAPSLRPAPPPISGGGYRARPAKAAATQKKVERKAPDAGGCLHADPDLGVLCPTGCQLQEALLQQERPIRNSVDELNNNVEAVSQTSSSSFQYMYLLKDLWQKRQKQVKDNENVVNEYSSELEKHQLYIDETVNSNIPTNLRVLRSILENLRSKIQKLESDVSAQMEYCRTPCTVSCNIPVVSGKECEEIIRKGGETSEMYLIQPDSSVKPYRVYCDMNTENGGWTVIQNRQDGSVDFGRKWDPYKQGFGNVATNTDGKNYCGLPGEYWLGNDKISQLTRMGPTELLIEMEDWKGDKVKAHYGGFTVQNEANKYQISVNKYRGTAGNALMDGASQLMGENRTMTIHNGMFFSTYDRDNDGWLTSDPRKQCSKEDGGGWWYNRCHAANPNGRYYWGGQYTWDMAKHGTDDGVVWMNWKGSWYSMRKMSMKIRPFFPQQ
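Assay system: Fibrin-DD(E) protein isolated from polymerized human fibrin clots; read-out basis: percent inhibition; medium: Tris/NaCl/CaCl2 buffer, pH 7.8; signal: FP measurement; incubation: 10 min plus 3 h, room temperature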
Tn6 DDE FP: inhibitors of Tn6 peptide binding to fibrin DD(E), primary screen, biochemical, fluorescence polarization, human fibrin, Tn6 probe. Fibrin DD(E) TRITC-Tn6 fluorescence polarization displacement. inhibition, % at 8.3 µM. Fibrinogen beta chain (Homo sapiens), P02675. actives 0.21% (n = 370,000);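 active means inhibition above a per-campaign cutoff: mean of compounds within control limits plus 3 SD, cut at about 15% in these data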
Each line names hits and unclear results; the compound was inactive in the other large screens. In the library only some 1.2% were active in any assay of this set; here they are far more common.

CN(C)CC(=O)N[C@H]1C[C@@H]2O[C@@H](CO)CC[C@@H]2O[C@@H]1CCc1ccc(C2=CCCCC2)cc1	none (no result: CRFBP-R2 block, CRFBP-R2 agonist)
O=P(O)(c1ccccc1)c1ccccc1O	none
CC1C(=O)N(Cc2ccc(F)cc2)c2ccccc2N1C(=O)c1c(F)cccc1F (stereo not drawn)	none
COc1ccc(C(=O)c2sc3nc(C)cc(-c4cccs4)c3c2N)cc1	CRFBP-R2 agonist 67
COc1cc(-c2ccc3cc(OC)c(OC)c(OC)c3c2)cc(OC)c1OC	CRFBP-R2 block 58
CCCn1c(=O)c(C(=O)NNC(=O)c2ccccc2Cl)c(O)c2ccccc21	CRFBP-R2 agonist 66
CCCN1Cc2cccc(C(=O)NCc3cccs3)c2C1=O	CRFBP-R2 block 57.6
Cc1ccc(NC(=O)c2ccccc2NS(=O)(=O)c2ccc(Cl)s2)cc1S(=O)(=O)N1CCOCC1	CRFBP-R2 block 87
Cc1cccc(C(C)C)c1-n1nnnc1-c1ccccc1	CRFBP-R2 block 54
COc1ccc(-c2nc3scc(-c4ccc(OC)c(OC)c4)c3c(=O)o2)cc1	CRFBP-R2 block 56.9 (no result: Tn7 DDE FP, Tn6 DDE FP)
COc1ccc(/C=C2/CCC(CN3CCOCC3)C2=O)cc1 (stereo not drawn)	CRFBP-R2 block 57
O=C(O)C(=O)/C(=C\c1cccc2ccccc12)c1ccc2ccccc2n1	CRFBP-R2 agonist 96
N#Cc1c2ccc(O)cc2n2ccccc12	CRFBP-R2 agonist 73
Nc1nn2c(-c3ccccc3)cc(=O)[nH]c2c1N=Nc1ccc(O)cc1	CRFBP-R2 agonist 97.0
Cc1cc2c(=Cc3ccc(N(C)C)cc3)c3ccccc3n2[n+]1C	CRFBP-R2 block 108
COc1ccccc1/C=C/C=C1\Oc2c(ccc(O)c2CN2CCN(CCO)CC2)C1=O	CRFBP-R2 agonist 59
CCOC(=O)/C(=C/C=C1\Sc2ccccc2N1CC)C(C)=O	CRFBP-R2 agonist 238 (no result: Tn7 DDE FP, Tn6 DDE FP)
CCOc1cc2c(cc1/C=C/c1noc(C)c1[N+](=O)[O-])OC(C)C2 (stereo not drawn)	CRFBP-R2 agonist 193
CCCCCN1CCCCC(NC(=O)c2cccc(C(F)(F)F)c2)C1=O (stereo not drawn)	none (no result: CRFBP-R2 block, CRFBP-R2 agonist)
COc1cc(C(=O)Nc2ccc3nc4n(c(=O)c3c2)CCCCC4)cc(OC)c1OC	none
CCCCc1ccc(N/C(N)=N/c2nc(C)cc(C)n2)cc1	CRFBP-R2 agonist 102
COc1cccc2ccc(CC(O)(c3ccccc3)c3ccccc3)nc12	CRFBP-R2 block 58
Cc1ccc(S(=O)(=O)c2nnn3c2nc(N2CCOCC2)c2ccccc23)cc1C	CRFBP-R2 block 55
COc1ccc(C2CC(c3ccccc3C(F)(F)F)=NN2c2ccc(S(N)(=O)=O)cc2)cc1 (stereo not drawn)	CRFBP-R2 block 59
Cc1noc(/C=C/c2ccc(-c3ccccc3Cl)o2)c1[N+](=O)[O-]	CRFBP-R2 agonist 205 (no result: Tn7 DDE FP, Tn6 DDE FP)
CC(C)c1ccc(S(=O)(=O)c2nnn3c2nc(N2CCCCC2)c2ccccc23)cc1	none
C=CCC[C@@H](Cc1ccc(F)cc1)C(=O)OC[C@@H](Cc1c[nH]c2ccccc12)NC(=O)[C@@H](CC=C)CC(=O)NCCO	none
CC(=O)Nc1cccc(N/C(N)=N/c2nc(C)cc(C)n2)c1	none
O=C(CCCc1ccccc1)Nc1nncs1	CRFBP-R2 block 64
COc1ccc(CN2C(C(=O)NC3CCCC3)CSCCS2(=O)=O)cc1 (stereo not drawn)	none (no result: CRFBP-R2 block, CRFBP-R2 agonist)
CN(CCOC(=O)c1cc2ccccc2o1)C1CN(Cc2cn(Cc3cccc(F)c3)nn2)S(=O)(=O)C1 (stereo not drawn)	none (no result: CRFBP-R2 block, CRFBP-R2 agonist)
O=C(NCc1cc(C(F)(F)F)ccc1Cl)c1cccc2c1C(=O)c1ccc(N3CCC(Cc4ccccc4)CC3)cc1S2(=O)=O	CRFBP-R2 agonist 73 (no result: Tn7 DDE FP, Tn6 DDE FP)
CCOC(=O)c1cn[nH]c1NC(=S)Nc1ccc(Cl)cc1	CRFBP-R2 block 94
CC(C)(C)C1COc2ccccc2N1C(=O)c1ccccc1Cl (stereo not drawn)	CRFBP-R2 agonist 57
COc1ccc(CCNc2nc(N3CCOCC3)nc(N3CCOCC3)n2)cc1OC	none
c1ccc(CCNc2ccc3ncc(-c4cccc5ccccc45)n3n2)nc1	none (no result: CRFBP-R2 block, CRFBP-R2 agonist)
N#Cc1ccc(CN(Nc2ccccc2)c2ccccc2)cc1	CRFBP-R2 block 55.7
CC1=NOC(=O)/C1=C\c1ccc(-c2ccccc2Br)o1	CRFBP-R2 agonist 50.7
O=[N+]([O-])c1ccc(O)c(-c2cc(C(F)(F)F)nc(-c3ccccc3)n2)c1	CRFBP-R2 block 59, CRFBP-R2 agonist 62
Cc1cccc(N2CC(O)(c3cccs3)[N+]3=C2CCCC3)c1 (stereo not drawn)	CRFBP-R2 block 94
Cc1ccc(S(=O)(=O)N/N=C/c2ccc(OC3CSC3)cc2)cc1	CRFBP-R2 agonist 75
Cc1noc(/C=C/c2cccnc2)c1[N+](=O)[O-]	none
O=C(Nc1cc(S(=O)(=O)N2CCOCC2)ccc1O)c1ccc(NS(=O)(=O)c2ccc(Cl)s2)cc1	none
COc1ccc(C(NC(=O)c2ccc(=O)[nH]c2)C(=O)Nc2ccc(C(C)C)cc2)cc1 (stereo not drawn)	CRFBP-R2 agonist 58
CCOCCCN(C(=O)c1snc(C(N)=O)c1N)C(C(=O)NC1CCCC1)c1ccc(O)cc1 (stereo not drawn)	none
CC1=NOC(=O)/C1=C\c1ccc(-c2ccc(Cl)c(C(=O)O)c2)o1	none
Cc1ccccc1NC(=O)N(C)[C@H]1C[C@H]2c3[nH]c4c(-c5ccc6c(c5)OCO6)cccc4c3CCN2C[C@H]1[C@H](C)O	none (no result: CRFBP-R2 block, CRFBP-R2 agonist)
O=C(COC(=O)CCCN1C(=O)c2ccccc2C1=O)Nc1ncc(Cl)cc1Cl	Tn7 DDE FP 15.2
CCc1ccc(N=C2NC(=O)/C(=C/c3cc(OC)c(O)c(OC)c3)S2)cc1	none
Cc1ccc([C@H]2C(C(=O)O)=CC[C@@H](c3ccc(Cl)cc3)N2S(=O)(=O)c2ccc(C)cc2)cc1	CRFBP-R2 block 66
CN(C)c1ccc(NC(=O)COC(=O)Cn2nnc3ccccc32)cc1	CRFBP-R2 block 93
CC(=O)OCCn1c2nc(=O)[nH]c(=O)c-2nc2cc(C)c(C)cc21	CRFBP-R2 agonist 203.2
O=C(Nc1ccccc1)c1cn2ccccc2n1	none
O=c1sc2ccccc2n1CCOc1ccccc1	none
O=C(NC1CC1)c1cccc2c1C(=O)c1ccc(N3CCC(Cc4ccccc4)CC3)cc1S2(=O)=O	CRFBP-R2 agonist 83
CCOC(=O)c1sc(NC(=O)c2cccc(S(=O)(=O)N3CCN(C)CC3)c2)cc1C	CRFBP-R2 block 67
O=C(Nc1ccc([N+](=O)[O-])cc1)c1ccccc1F	none
ON1C(c2ccc(Cl)cc2Cl)N(O)[C@H]2CCCC[C@H]21 (stereo partly drawn)	CRFBP-R2 block 51
CC(C)C[C@@H]1COc2cc(Br)ccc2S(=O)(=O)N1Cc1cn(CCC2OCCCO2)nn1	none (no result: CRFBP-R2 block, CRFBP-R2 agonist)
COc1cc(/C=C2\SC(=Nc3ccccc3)NC2=O)cc(Cl)c1O	CRFBP-R2 agonist 212.6
